Source: PubChem (Broad Institute)
Only some compounds are listed: those with a hit (about 3.5% of all), similar ones and a draw of the others.
ERAP1 HTS inh – blocks human ERAP1 aminopeptidase activity | hit rate 0.15% among 340,000 | inhibition, % at 10.7 µM | recombinant ERAP1, Leu-AMC fluorescence, 60 min | Q9NZ08;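 active = mean replicate inhibition of at least 30%, or all replicates individually reaching that 30% level; inactive = mean below 30% and not every replicate reaching it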;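 also: 0% = neutral control wells and 100% = L-leucinethiol positive control wells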
Ecoli rRNA inh – inhibits bacterial ribosomal RNA function over humanized ribosomes | E. coli WT GFP vs humanized-ribosome RFP mutants, fluorescence, 24 h; stronger effect = lower value; DMSO median 0, no signal -100 | GFP signal change (wild-type ribosome), % (test concentration not listed) | hit rate 1.6% among 350,000 | AID 720706;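 active = significant combined selectivity score with lowered wild-type GFP, culture density cut under 30%, mutant RFP and density less affected; inactive = any of these conditions unmet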
PGC1a acetyl inh – PGC1a acetylation modulation, inhibitor mode. U2OS PGC1a acetylation, AlphaScreen anti-acetyl-lysine; with virally co-expressed GCN5 acetyltransferase. inhibition, % at 15.6 µM. hit rate 0.17% among 350,000. AID 651687;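 active = every replicate shows inhibition of at least 40%; inconclusive = mean inhibition at least 40% but some replicate below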;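 also: 0% = neutral control wells and 100% = positive control wells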
FGF22 binding – shifts melting point of recombinant human FGF22. activity (Tm shift, normalised), % at 9.99 µM. hit rate 1.5% among 340,000. AID 651658. recombinant FGF22 thermal shift, SYPRO orange fluorescence; percent of sucrose octasulfate shift, DMSO zero;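 active = mean Tm shift, scaled 0 neutral to 100 positive control, at about 1.3% or above, every replicate too, limit read from the data; inconclusive = no clear call, values can overlap the other calls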
HIV Env fusion – HIV envelope-mediated fusion inhibition | HeLa-JRFL Env/CEM21 cell fusion, luciferase | inhibition, % at 12.3 µM | hit rate 1.1% among 360,000 | AID 651610;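 active = mean replicate inhibition score of at least 50 and every replicate individually at or above 50; inconclusive = only one of the two criteria met; inactive = mean below 50 and not all replicates reaching 50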;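 also: 0% = plate neutral controls and 100% = maraviroc near 300 nM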
Cneo AK release – causes C. neoformans cell lysis | adenylate kinase release luminescence, 4 h; normalised: neutral wells 0, clomiphene wells 100 | lysis activity, % at 15 µM | hit rate 0.2% among 360,000;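 active = mean lysis activity across replicates of at least 80%, whatever share of replicates individually reach that level; inactive = mean lysis activity below 80%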
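Signal: Adenylate kinase release luminescence | Assay system: Log-phase Cryptococcus neoformans yeast cells | Input: Cells at 5 × 10^6 per mL | Buffer or medium: Fresh YPD growth medium | Compound: Single dose | Schedule: Static 4 h at 37 °C with compound, 1 h detection | Controls: Clomiphene | Read-out: Luminescence rise reflecting yeast cell lysis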
* marks the source's active call; other numbers are inactive results; ? = inconclusive; nt = no result shown; [ ] = dose if it differs, or a comment.

SMILES	ERAP1 HTS inh	Ecoli rRNA inh	PGC1a acetyl inh	FGF22 binding	HIV Env fusion	Cneo AK release
c1ccc2c(c1)ccc1nnnn12	-5	4	0	0	-4	2
CCOc1ccc(NC(=O)CN(C)C(=O)c2cc([N+](=O)[O-])ccc2Sc2ccccc2)cc1OCC	-4	-12	-6	19*	nt	1
CCc1ccc(OCCCC(=O)NCc2ccco2)cc1	0	-4	-3	44*	6	nt
CCOc1nc(N2CCOCC2)nc(C)c1[N+](=O)[O-]	1	-10	10	44*	-41	nt
COCCCNC(=S)Nc1ccc(OC(F)F)cc1C	nt	0	nt	0	9	4
Nn1c(=S)[nH]c2sc3c(c2c1=O)CCCC3	-3	-21*	nt	0	-11	nt
COc1ccccc1-c1ccc(SCC(=O)NCCc2ccccc2)nn1	2	-32*	-2	0	2	1
O=[N+]([O-])c1cccc(COc2cccc(CN3CCCC3)c2)c1	nt	9	4	0	60*	1
O=C(COC(=O)c1ccccc1C(=O)c1ccc(Cl)cc1)NCCc1ccccc1	1	-29*	nt	0	22	4
COc1ccc(CNC(=O)C[C@H]2CC[C@H](NS(=O)(=O)c3cccc(OC)c3)[C@@H](CO)O2)cc1	0	0	13	0	13[16.7 µM]	-2
Cn1cccc1Cc1nnc(SCC(=O)Nc2ccc3c(c2)OCO3)n1CCc1ccccc1	-4	-8	-15	0	9	1
Cc1cccn2c(=O)c(C=Nc3ccc(Cl)cc3)c(NCCO)nc12	nt	nt	-99	nt	-11	-1
C[C@H](CO)N1C[C@H](C)[C@H](CN(C)C(=O)Nc2ccccc2)Oc2ncccc2C1=O	49*	5	11	0	5[16.7 µM]	-2
O=C1[C@H]2[C@@H](c3ccc(F)cc3)N3C(=O)N(c4cccc(Cl)c4)C(=O)[C@@]3(Cc3ccc(Cl)cc3)[C@H]2C(=O)N1C1CCCCC1	1	8	0	0	99*	0
COc1ccc(N2CCN(C(=O)C(=O)c3cccc([N+](=O)[O-])c3)CC2)cc1	1	-4.6*	nt	-1	9	nt
O=C([C@@H]1[C@@H](CO)[C@@H]2Cn3c(cccc3=O)[C@@H]2N1CCC(F)(F)F)N1CCCCC1	-2	4	nt	0	nt	102*
Cc1c(C(=O)N2CCCCCC2)oc2ccccc12	nt	nt	3	nt	17	-2
CCC(C)NCCOc1ccc(C(C)(C)c2ccccc2)cc1 (stereo unspecified)	-2	-53*	-31	0	22	-3
O=C(CN1CCN(S(=O)(=O)c2ccc(Cl)cc2)CC1)NCc1cccs1	0	4	nt	nt	nt	nt
COCC(=O)N1CC(=O)N2[C@H](C1)[C@H](c1ccc(-c3ccccc3)cc1)[C@@H]2CO	1	0	7	nt	nt	nt
CCSS(=O)(=O)c1cccc2cccnc12	96*	20	8	0	-2	3
COc1ccc2c(c1)sc(=N)n2C	0	58	13	0	17	4
COc1ccc(C(=O)N/C(=C\c2ccc3c(c2)OCO3)C(=O)Nc2ccc(C(=O)O)cc2)cc1	1	-11	nt	0	-4	nt
CC1(C)C(=O)Nc2ccccc2N1C(=O)COC(=O)CNS(=O)(=O)c1ccc(Br)cc1Cl	0	-13	3	0	-8	5
